DAGLB inh = diacylglycerol lipase beta (human) inhibition; 340,000 tested, 0.059% active; inhibition, % at 5.17 µM; HEK293T DAGLB membrane lysate, EnzChek fluorogenic substrate; AID 504411; in the data active means inhibition above about 34%;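 further: 0% = enzyme with vehicle and 100% = wells lacking enzyme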
ANO1 activ = mouse TMEM16A channel activation, primary screen; Q8BHY3; HEK293 TMEM16A/YFP-H148Q/I152L, iodide quench fluorescence; stronger effect = lower value; B-score at 10 µM; 340,000 tested, 0.3% active; AID 623877;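 active means fluorescence-ratio B-score plate-corrected deviation score at least 3 library SD below zero, with starting fluorescence score within 5 deviations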;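 further: channel opened by trigger with iodide after compound preincubation; score built on the fluorescence ratio of max minus min over baseline; more negative score means more quench and so TMEM16A activation or potentiation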
MT1-MMP act inh = MT1-MMP (human) activation inhibition | HT1080 RFP-PRO-GFP cells, GFP/RFP ratio fluorescence, overnight; percent of plate control window, DMSO zero | GFP/RFP ratio change, % at 20 µM | 360,000 tested, 0.061% active;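 active means GFP/RFP ratio change of at least 30% with cell ATP level not reduced by more than half and red fluorescence within 50% of control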
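Assay system: HT1080 cells carrying an RFP-PRO-GFP reporter | Dosing: Single dose of 20 µM compound, 1% DMSO final | Incubation: Cells overnight before dosing, compound overnight, 37 °C, 5% CO2 | Evaluation: GFP/RFP fluorescence ratio | Control set: DMSO and RFP-L50D-GFP cell wells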
ANO1 block = mouse TMEM16A channel inhibition, primary screen; Q8BHY3; HEK293 TMEM16A/YFP iodide influx fluorescence, ionomycin; normalized B-score (activity score, 25-100; higher = stronger inhibition) at 10 µM; 310,000 tested, 1.2% active; AID 588511;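 active means ratio plate-corrected score three or more library SD toward inhibition, starting fluorescence score within five deviations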;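 further: score derived from kinetic fluorescence span divided by baseline fluorescence per well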
MT1-MMP conf = validation of inhibitors of human MT1-MMP activation. shares compounds with MT1-MMP act inh. HT1080 RFP-PRO-GFP cells, GFP and RFP fluorescence ratio, overnight. inhibition, % at 20 µM. 200 tested, 10% active. AID 652235;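 active means inhibition of at least 50% in the primary cell screen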
Starred values were filed as active, the others as inactive; i = inactive; x = not tested or not shown. This is a sample that favours compounds with a hit; in the whole collection about 1.3% have one here.

SMILES	DAGLB inh	ANO1 activ	MT1-MMP act inh	ANO1 block	MT1-MMP conf
Cc1ccc(C2CC(=O)Oc3cc(O)ccc32)cc1 (stereo not given)	0	i	38*	i	16
CC1=C/C(=C(/c2cc(C)c(O)c(Br)c2)c2ccccc2S(=O)(=O)O)C=C(Br)C1=O	15	i	63*	i	50*
O=C1CSC(=S)N1CC1CCCO1 (stereo not given)	-1	i	35*	i	1
CC[n+]1c(/C=C/Nc2ccccc2)sc2ccccc21	2	i	38*	i	41
CN1CCN(c2nc3c(c(=O)[nH]c(=O)n3C)n2Cc2ccccc2)CC1	-2	i	-4	i	x
CCOC(=O)c1ccccc1N1C(=O)CSC1=S	0	i	30*	i	4
CC(C)(C)c1ccc(OCCNC(=O)c2ncn[nH]2)cc1	0	i	36*	i	5
COc1ccccc1NC(=O)c1ccc(S(=O)(=O)N(C)c2ccccc2OC)cc1	-5	i	35*	x	10
CN(C)CCCN(C(=O)c1ccc(S(=O)(=O)N2CCc3ccccc3C2)cc1)c1nc2ccc(F)cc2s1	1	i	-8	i	x
O=C(Nc1ccc2c(c1)Cc1ccccc1-2)c1cc2ccccc2o1	-2	i	1	i	x
CC(OC(=O)[C@@H](NC(=O)OCc1ccccc1)C(C)C)C(=O)Nc1ccc(N2CCOCC2)cc1 (stereo not given in full)	0	i	-1	x	x
CCc1noc(C)c1C(=O)OCC(=O)Nc1cccc(C)c1	-4	i	4	x	x
CCCCN(CCO)c1ncnc2sc(-c3ccccc3)cc12	-11	i	1	i	x
O=C(NC1CCCCC1)N(Cc1nc2ccccc2c(=O)[nH]1)C1CCCCC1	1	i	0	i	x
COc1cccc(C2=Nc3cccc4cccc(c34)N2)c1	10	i	37*	i	7
CCN(CC)S(=O)(=O)c1cc(NS(=O)(=O)c2c(Cl)cccc2Cl)ccc1C	-3	i	-3	i	x
COc1ccc(Nc2nc(N)c3ccccc3n2)c(OC)c1	1	i	39*	i	27
O=C(COc1ccccc1-c1ccccc1)N/N=C/c1cccc2ccccc12	-9	i	7	i	x
COc1ccc(C(=O)NCc2ccc3c(c2)cc(C)n3C)cc1	4	i	31*	i	2
O=S(=O)(O)c1cc(Cl)cc(N=Nc2ccc(O)cc2O)c1O	-64	i	62*	x	46
O=C(Nc1ccc(S(=O)(=O)N2CCOCC2)cc1)c1ccc(S(=O)(=O)N2CCOCC2)cc1	-1	i	4	i	x
O=C(NCC1(c2ccccc2)CCCC1)C(=O)NCC1(c2ccccc2)CCCC1	0	i	5	x	x
O=C(O)C(CCc1ccccc1)(Cc1ccccc1)C(=O)O	1	i	0	x	x
Cc1ccc(CNC(=O)C2CCCN(Cc3cnn(-c4ccccc4)c3-n3cccc3)C2)cc1 (stereo not given)	0	i	13	i	x
Cc1ccc(N2CC(O)CSC2=Nc2ccccc2)cc1 (stereo not given)	-3	x	0	x	x
